From ChEMBL document CHEMBL3351861, “New synthetic sulfone derivatives inhibit growth, adhesion and the leucine arylamidase APE2 gene expression of Candida albicans in vitro” (2015)
Values after ≈ are worked out from the molar mass of the structure shown.

Experiments:
Candida albicans [1] = experiment: Antifungal activity against Candida albicans CAI4 expressing delta-efg1 gene assessed as growth inhibition at 0.25 ug/ml by CLSI M27-A3 method; type: functional; conditions: read-out: GI
Procedure, shortened: (§1)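 CLSI M27-A3 broth microdilution in RPMI, read after 48 h. Strains pre-grown 18 h in YEPD at 30°C. Final inoculum 0.5×10^2–2.5×10^3 cells/ml. Two-fold dilutions in RPMI came from a 1600 µg/ml stock in water with 9% DMSO; final DMSO was 0.09%. OD405 read, % inhibition = 100 − (CTW−SCW)/(GCW−SCW). Triplicate on three occasions, mean±SD.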

Candida albicans [2] = experiment: Inhibition of cell adhesion of compound pre-treated Candida albicans SC5314 to human Caco2 cells assessed as cell adhesion level at 16 ug/ml pre-incubated for 18 hrs by colony counting method (reference value: 1.1 +/- 1.1%); type: functional, Caco-2; set-up: scale not given: the % may be the effect or the level left
Candida albicans [3] = experiment: Antifungal activity against Candida albicans CAI4 expressing delta-cph1 gene assessed as growth inhibition at 4 ug/ml by CLSI M27-A3 method; type: functional; conditions: read-out: GI; procedure, shortened: as §1
Candida albicans [4] = experiment: Antifungal activity against Candida albicans CAI4 expressing delta-cph1 (CPH1) gene assessed as growth inhibition at 0.5 ug/ml by CLSI M27-A3 method; type: functional; conditions: read-out: GI; procedure, shortened: as §1
Candida albicans [5] = experiment: Inhibition of cell adhesion of compound pre-treated Candida albicans CAI4 expressing delta-efg1/delta-cph1 gene to human Caco2 cells assessed as cell adhesion level at 16 ug/ml pre-incubated for 18 hrs by colony counting method (reference value: 1.22 +/- 0.78%); type: functional, Caco-2; set-up: scale not given: the % may be the effect or the level left
Candida albicans [6] = experiment: Antifungal activity against Candida albicans CAI4 expressing delta-cph1 gene assessed as growth inhibition at 8 ug/ml by CLSI M27-A3 method; type: functional; conditions: read-out: GI; procedure, shortened: as §1
Candida albicans [7] = experiment: Antifungal activity against Candida albicans CAI4 expressing delta-cph1 (CPH1) gene assessed as growth inhibition at 16 ug/ml by CLSI M27-A3 method; type: functional; conditions: read-out: GI; procedure, shortened: as §1
Candida albicans [8] = experiment: Antifungal activity against Candida albicans CAI4 expressing delta-cph1/delta-efg1 gene assessed as growth inhibition at 0.25 ug/ml by CLSI M27-A3 method; type: functional; conditions: read-out: GI; procedure, shortened: as §1
Candida albicans [9] = experiment: Antifungal activity against Candida albicans CAI4 expressing delta-cph1/delta-efg1 (EFG1) gene assessed as growth inhibition at 8 ug/ml by CLSI M27-A3 method; type: functional; conditions: read-out: GI; procedure, shortened: as §1
Candida albicans [10] = experiment: Antifungal activity against Candida albicans 90028 assessed as growth inhibition at 0.25 ug/ml by CLSI M27-A3 method; type: functional; conditions: read-out: GI; procedure, shortened: as §1
Candida albicans [11] = experiment: Antifungal activity against Candida albicans CAI4 expressing delta-cph1 gene assessed as growth inhibition at 0.25 ug/ml by CLSI M27-A3 method; type: functional; conditions: read-out: GI; procedure, shortened: as §1
Candida albicans [12] = experiment: Antifungal activity against Candida albicans CAI4 expressing delta-efg1 (EFG1) gene assessed as growth inhibition at by CLSI M27-A3 method; type: functional
Candida albicans [13] = experiment: Antifungal activity against Candida albicans CAI4 expressing delta-efg1 (EFG1) gene assessed as growth inhibition at 2 ug/ml by CLSI M27-A3 method; type: functional; conditions: read-out: GI; procedure, shortened: as §1
Candida albicans [14] = experiment: Inhibition of cell adhesion of compound pre-treated Candida albicans CAI4 expressing delta-cph1 gene to human Caco2 cells assessed as cell adhesion level at 16 ug/ml pre-incubated by colony counting method (reference value: 1.6 +/- 0.65%); set-up: scale not given: the % may be the effect or the level left
Candida albicans [15] = experiment: Antifungal activity against Candida albicans CAI4 expressing delta-efg1 (EFG1) gene assessed as growth inhibition at 4 ug/ml by CLSI M27-A3 method; type: functional; conditions: read-out: GI; procedure, shortened: as §1
Candida albicans [16] = experiment: Antifungal activity against Candida albicans CAI4 expressing delta-cph1 (CPH1) gene assessed as growth inhibition at 4 ug/ml by CLSI M27-A3 method; type: functional; conditions: read-out: GI; procedure, shortened: as §1
Candida albicans [17] = experiment: Antifungal activity against Candida albicans CAI4 expressing delta-cph1 gene assessed as growth inhibition at 2 ug/ml by CLSI M27-A3 method; type: functional; conditions: read-out: GI; procedure, shortened: as §1
Candida albicans [18] = experiment: Inhibition of cell adhesion of compound pre-treated Candida albicans CAI4 expressing delta-efg1 gene to human Caco2 cells assessed as cell adhesion level at 2 ug/ml pre-incubated for 18 hrs by colony counting method (reference value: 2.1 +/- 3.52%); type: functional, Caco-2; set-up: scale not given: the % may be the effect or the level left
Candida albicans [19] = experiment: Antifungal activity against Candida albicans CAI4 expressing delta-efg1 (EFG1) gene assessed as growth inhibition at 1 ug/ml by CLSI M27-A3 method; type: functional; conditions: read-out: GI; procedure, shortened: as §1
Candida albicans [20] = experiment: Inhibition of cell adhesion of compound pre-treated Candida albicans CAI4 expressing delta-cph1 (CPH1) gene to human Caco2 cells assessed as cell adhesion level at 2 ug/ml pre-incubated for 18 hrs by colony counting method (reference value: 5.37 +/- 12.4%); type: functional, Caco-2; set-up: scale not given: the % may be the effect or the level left
Candida albicans [21] = experiment: Inhibition of cell adhesion of compound pre-treated Candida albicans CAI4 expressing delta-efg1/delta-cph1 gene to human Caco2 cells assessed as cell adhesion level at 8 ug/ml pre-incubated for 18 hrs by colony counting method (reference value: 1.22 +/- 0.78%); type: functional, Caco-2; set-up: scale not given: the % may be the effect or the level left
Candida albicans [22] = experiment: Antifungal activity against Candida albicans CAI4 expressing delta-cph1/delta-efg1 (EFG1) gene assessed as growth inhibition at 2 ug/ml by CLSI M27-A3 method; type: functional; conditions: read-out: GI; procedure, shortened: as §1
Candida albicans [23] = experiment: Antifungal activity against Candida albicans CAI4 expressing delta-cph1 gene assessed as growth inhibition at 0.5 ug/ml by CLSI M27-A3 method; type: functional; conditions: read-out: GI; procedure, shortened: as §1
Candida albicans [24] = experiment: Antifungal activity against Candida albicans CAI4 expressing delta-cph1/delta-efg1 gene assessed as growth inhibition at 0.5 ug/ml by CLSI M27-A3 method; type: functional; conditions: read-out: GI; procedure, shortened: as §1
Candida albicans [25] = experiment: Antifungal activity against Candida albicans 90028 assessed as growth inhibition at 2 ug/ml by CLSI M27-A3 method; type: functional; conditions: read-out: GI; procedure, shortened: as §1
Candida albicans [26] = experiment: Inhibition of cell adhesion of compound pre-treated Candida albicans CAI4 expressing delta-cph1/delta-efg1 (EFG1) gene to human Caco2 cells assessed as cell adhesion level at 8 ug/ml pre-incubated for 18 hrs by colony counting method (reference value: 1.24 +/- 1.06%); type: functional, Caco-2; set-up: scale not given: the % may be the effect or the level left
Candida albicans [27] = experiment: Inhibition of cell adhesion of compound pre-treated Candida albicans CAI4 expressing delta-efg1/delta-cph1 gene to human Caco2 cells assessed as cell adhesion level at 4 ug/ml pre-incubated for 18 hrs by colony counting method (reference value: 1.22 +/- 0.78%); type: functional, Caco-2; set-up: scale not given: the % may be the effect or the level left
Candida albicans [28] = experiment: Inhibition of cell adhesion of compound pre-treated Candida albicans CAI4 expressing delta-cph1 (CPH1) gene to human Caco2 cells assessed as cell adhesion level at 8 ug/ml pre-incubated for 18 hrs by colony counting method (reference value: 5.37 +/- 12.4%); type: functional, Caco-2; set-up: scale not given: the % may be the effect or the level left
Candida albicans [29] = experiment: Antifungal activity against Candida albicans 90028 assessed as growth inhibition at 16 ug/ml by CLSI M27-A3 method; type: functional; conditions: read-out: GI; procedure, shortened: as §1
Candida albicans [30] = experiment: Inhibition of cell adhesion of compound pre-treated Candida albicans CAI4 expressing delta-cph1/delta-efg1 (EFG1) gene to human Caco2 cells assessed as cell adhesion level at 16 ug/ml pre-incubated for 18 hrs by colony counting method (reference value: 1.24 +/- 1.06%); type: functional, Caco-2; set-up: scale not given: the % may be the effect or the level left
Candida albicans [31] = experiment: Antifungal activity against Candida albicans CAI4 expressing delta-cph1 (CPH1) gene assessed as growth inhibition at by CLSI M27-A3 method; type: functional

SMILES | inhibition of growth at 0.25 µg/mL (Candida albicans [1]) [%] | Activity (Candida albicans [2]) [%] | inhibition of growth at 4 µg/mL (Candida albicans [3]) [%] | inhibition of growth at 0.5 µg/mL (Candida albicans [4]) [%] | Activity (Candida albicans [5]) [%] | inhibition of growth at 8 µg/mL (Candida albicans [6]) [%] | inhibition of growth at 16 µg/mL (Candida albicans [7]) [%] | inhibition of growth at 0.25 µg/mL (Candida albicans [8]) [%] | inhibition of growth at 8 µg/mL (Candida albicans [9]) [%] | inhibition of growth at 0.25 µg/mL (Candida albicans [10]) [%] | inhibition of growth at 0.25 µg/mL (Candida albicans [11]) [%] | MIC90 (Candida albicans [12]) [µg/mL] | inhibition of growth at 2 µg/mL (Candida albicans [13]) [%] | Activity (Candida albicans [14]) [%] | inhibition of growth at 4 µg/mL (Candida albicans [15]) [%] | inhibition of growth at 4 µg/mL (Candida albicans [16]) [%] | inhibition of growth at 2 µg/mL (Candida albicans [17]) [%] | Activity (Candida albicans [18]) [%] | inhibition of growth at 1 µg/mL (Candida albicans [19]) [%] | Activity (Candida albicans [20]) [%] | further results
NNc1ccc(S(=O)(=O)C(Cl)(Br)Br)cc1[N+](=O)[O-] | 70.8 | 0.8 | 100 | 98.8 | 2.25 | 100 | 99.8 | 70 | 99.4 | 17 | 20 | 4 (≈ 9.45 µM) | 99.1 | 0.37 | 99.3 | 99.1 | 100 | 1.32 | 98.8 | 1.86 | Activity (Candida albicans [21]): 1.66%; inhibition of growth at 2 µg/mL (Candida albicans [22]): 99.3%; inhibition of growth at 0.5 µg/mL (Candida albicans [23]): 96.6%; inhibition of growth at 0.5 µg/mL (Candida albicans [24]): 97%; inhibition of growth at 2 µg/mL (Candida albicans [25]): 99.6%; Activity (Candida albicans [26]): 0.75%; Activity (Candida albicans [27]): 2.74%; Activity (Candida albicans [28]): 0.9%; inhibition of growth at 16 µg/mL (Candida albicans [29]): 100%; Activity (Candida albicans [30]): 1.5%; MIC90 (Candida albicans [31]): 4 µg/mL (≈ 9.45 µM)
O=[N+]([O-])c1cc(S(=O)(=O)C(Cl)(Cl)Br)ccc1Cl | 98.4 | 0.71 | 98.7 | 97.1 | 0.43 | 99.3 | 99.8 | 98.3 | 99.8 | 98.6 | 97.4 | 16 (≈ 41.7 µM) | 99.3 | 0.56 | 99.3 | 99.7 | 98.9 | 0.9 | 99.2 | 2.38 | Activity (Candida albicans [21]): 0.38%; inhibition of growth at 2 µg/mL (Candida albicans [22]): 99.3%; inhibition of growth at 0.5 µg/mL (Candida albicans [23]): 97.4%; inhibition of growth at 0.5 µg/mL (Candida albicans [24]): 98.6%; inhibition of growth at 2 µg/mL (Candida albicans [25]): 98.9%; Activity (Candida albicans [26]): 1.26%; Activity (Candida albicans [27]): 1.02%; Activity (Candida albicans [28]): 2.78%; inhibition of growth at 16 µg/mL (Candida albicans [29]): 99.6%; Activity (Candida albicans [30]): 0.75%; MIC90 (Candida albicans [31]): 16 µg/mL (≈ 41.7 µM)
O=[N+]([O-])c1cc(S(=O)(=O)C(Cl)Cl)ccc1Cl | 99.1 | 0.68 | 99.1 | 96.7 | 0.42 | 99.2 | 99.4 | 99 | 99.3 | 99.1 | 97.7 | 16 (≈ 52.5 µM) | 98.1 | 1.03 | 98.5 | 98.7 | 99 | 1.1 | 96 | 1.43 | Activity (Candida albicans [21]): 0.48%; inhibition of growth at 2 µg/mL (Candida albicans [22]): 99.2%; inhibition of growth at 0.5 µg/mL (Candida albicans [23]): 99.1%; inhibition of growth at 0.5 µg/mL (Candida albicans [24]): 99.1%; inhibition of growth at 2 µg/mL (Candida albicans [25]): 99.5%; Activity (Candida albicans [26]): 2.24%; Activity (Candida albicans [27]): 0.36%; Activity (Candida albicans [28]): 0.71%; inhibition of growth at 16 µg/mL (Candida albicans [29]): 99.4%; Activity (Candida albicans [30]): 1.68%; MIC90 (Candida albicans [31]): 16 µg/mL (≈ 52.5 µM)
